From PubChem
Compounds with a hit are over-represented: about 3.2% of the library has one in this group of screens.
Plk1 PBD FP = inhibitors of human Plk1 polo box domain binding | P53350 | Plk1 PBD phosphopeptide binding, fluorescence polarization | inhibition, %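 (tested at about 20 µM)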 | 97,000 compounds, 0.13% hits | AID 693; in the data active = inhibition above about 34%, passing the limit was not always enough
EphB4 antag = blocks human EphB4 binding to ephrin-B2; P54760; AID 720; 97,000 compounds, 0.15% hits; inhibition, % at 7 µM; EphB4 LBD / TNYL-RAW-Alexa532 peptide, fluorescence polarization;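 active = inhibition above the screen-wide mean inhibition plus 3 SD, cut at about 15% in these data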;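 also: 0% = DMSO wells and 100% = excess unlabeled TNYL-RAW peptide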
Target sequence (P54760 whole entry, looked up, the tested form may be a part): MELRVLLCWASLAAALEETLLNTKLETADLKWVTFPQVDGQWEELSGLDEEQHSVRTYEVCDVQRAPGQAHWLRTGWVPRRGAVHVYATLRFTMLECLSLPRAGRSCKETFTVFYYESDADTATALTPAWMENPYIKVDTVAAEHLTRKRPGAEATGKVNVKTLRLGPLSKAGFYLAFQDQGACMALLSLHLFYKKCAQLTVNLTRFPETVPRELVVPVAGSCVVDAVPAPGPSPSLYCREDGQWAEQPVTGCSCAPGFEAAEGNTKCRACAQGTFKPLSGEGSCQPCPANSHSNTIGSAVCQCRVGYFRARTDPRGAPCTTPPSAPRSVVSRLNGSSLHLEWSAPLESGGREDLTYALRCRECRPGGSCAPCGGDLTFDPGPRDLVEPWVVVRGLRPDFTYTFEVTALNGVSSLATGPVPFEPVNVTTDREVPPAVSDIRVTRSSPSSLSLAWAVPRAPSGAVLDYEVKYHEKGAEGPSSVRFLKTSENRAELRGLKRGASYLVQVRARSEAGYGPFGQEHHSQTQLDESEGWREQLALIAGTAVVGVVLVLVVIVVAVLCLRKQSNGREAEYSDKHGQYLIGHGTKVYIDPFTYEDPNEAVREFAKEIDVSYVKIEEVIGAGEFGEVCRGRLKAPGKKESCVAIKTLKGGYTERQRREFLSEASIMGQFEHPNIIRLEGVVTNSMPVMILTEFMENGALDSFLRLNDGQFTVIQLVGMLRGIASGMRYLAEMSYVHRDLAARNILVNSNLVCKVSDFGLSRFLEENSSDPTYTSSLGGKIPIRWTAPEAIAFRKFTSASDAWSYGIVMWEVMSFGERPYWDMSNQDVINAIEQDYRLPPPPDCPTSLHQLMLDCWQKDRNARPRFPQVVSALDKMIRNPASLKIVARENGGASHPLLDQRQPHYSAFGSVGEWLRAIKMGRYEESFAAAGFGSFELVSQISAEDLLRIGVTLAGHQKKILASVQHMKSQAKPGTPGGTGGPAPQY
Rev-RRE block = HIV Rev-RRE protein-RNA interaction inhibition. P05866. Rev peptide-RRE RNA binding, FRET. inhibition, % at 8 µM. 97,000 compounds, 0.79% hits. AID 704;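 active = inhibition above the screen-wide mean plus 3 SD, cut at about 35% in these data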;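 also: 0% = median DMSO wells and 100% = median Neomycin B control wells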
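Test system: Cy5-tagged RRE RNA duplex with fluorescein-tagged Rev peptide | Read-out: % inhibition of FRET ratio versus controls | Probe or stimulus: Labelled Rev peptide | Incubation: 5 min RNA-compound premix plus 15 min binding step, 25 °C | Technique: FRET fluorescence readout | Benchmarks: DMSO low control, neomycin B high control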
PLK1 kinase inh = blocks human PLK1 kinase activity; recombinant PLK1 kinase, TR-FRET peptide phosphorylation; inhibition, % at 10 µM; 97,000 compounds, 0.53% hits; AID 619;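 active = inhibition of 50% or more in the single-concentration screen; inactive = inhibition below 50%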;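 also: 0% = DMSO max control and 100% = H-89 dihydrochloride min control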
DAT uptake mod = changed human dopamine transporter uptake under cocaine IC80. Q01959. LLC-PK1 hDAT cells, [14C]-dopamine uptake with cocaine IC80; actives deviate in either direction. B-score at 10 µM. 110,000 compounds, 1.3% hits. AID 449768;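 active = Z score or B-score, a plate-position-corrected score, falls beyond the plate's 99.7% confidence bounds, in either direction; inactive = both scores lie inside the 99.7% bounds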;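 also: scored against the spread of the other compound wells on the same plate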
FAK inh = FAK (human) kinase inhibition. Q05397. biochemical FAK kinase activity assay. inhibition, %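 (tested at 7 µM)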. 97,000 compounds, 0.84% hits; in the data active = inhibition above about 19%;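 also: 0% = DMSO and 100% = reference compound high control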
Starred values were filed as active, the others as inactive; / = no result given; [ ] = dose if it differs, or a comment.

SMILES	Plk1 PBD FP	EphB4 antag	Rev-RRE block	PLK1 kinase inh	DAT uptake mod	FAK inh
Cc1cc(C)c(C(N)=O)c(NC(=O)Nc2ccccc2Cl)n1	-4.5	5.3	6.8	-7.8	1.24	1.5
CN(C)c1ccc(/C=C/C(O)=C2/C(=O)N(C)C3(C)CC2c2ccccc2O3)cc1 (stereo unspecified)	-54.4	4.2	121.1*[fluorescence artefact?]	-19.7	1.31	-0.4
O=C(COc1ccc(Cl)cc1Cl)N(Cc1ccco1)C1CCS(=O)(=O)C1 (stereo unspecified)	0.8	4.2	7.5	-7.5	2.94*	5.1
O=C(COc1ccccc1CNCc1ccccc1)Nc1ccccc1	-0.7	-2.5	0.9	1.5	0.375	1.9
COc1ccc(-c2nnc(SC(C)C(=O)NCc3ccc4c(c3)OCO4)n2Cc2ccco2)cc1 (stereo unspecified)	9.2	10.7	12.9	4.5	0.359	-1.9
COc1ccccc1C(=O)N1CCN(c2ccccn2)CC1	-5.3	-15.7	-3.3	-3.4	-1.04	0.5
OCCCc1nc2n(n1)C(c1cccs1)C=C(c1ccc(Br)cc1)N2 (stereo unspecified)	-148.9	3.9	135.1*[fluorescence artefact?]	-27.5	-0.761	2.0
Cc1ccc(CNC(=O)c2cc3c(=O)n4ccccc4nc3n(Cc3ccco3)c2=N)cc1	/	/	/	/	-2.66*	/
CCN(CC)CCCn1c(C)cc2c(c1=O)C(c1cccc(Cl)c1)C(C#N)=C(N)O2 (stereo unspecified)	46.5*	-6.7	-1.6	-4.6	/	-3.2
CC(C)(C)CC(C)(C)NC(=S)Nc1ccc2nc(-c3ccccn3)c(-c3ccccn3)nc2c1	-36.7	-1.6	76.2*	24.2	1	-0.1
CN(C(=O)c1ccc2c(=O)n3c(nc2c1)CCCCC3)c1ccccc1	2.8	-7.1	-0.8	-6.2	-0.56	4.1
Nc1nnc(SCC(=O)NCCOc2ccccc2)s1	10.9	2.9	6.8	-5.5	-0.504	-1.2
CC1(c2nnc(-c3ccc(F)cc3)o2)CC(c2ccncc2)=NO1 (stereo unspecified)	/	/	/	/	-0.551	/
Cc1cccc(S(=O)(=O)C(C#N)c2nc3ccccc3nc2N2CCCC2)c1 (stereo unspecified)	-32.6	-0.3	82.3*[fluorescence artefact?]	-4.4	2.35	18.5
N#CCC1c2ccccc2CCN1C(=O)Nc1ccc(Cl)cc1 (stereo unspecified)	12.4	2.7	3.4	-8.3	-3.17*	6.9
Cc1ccc(SCc2[nH]nc3c2C2(CCSCC2)C(C#N)=C(N)O3)cc1	-2.1	-6.5	11.1	21.9	-0.168	3.0
O=C(CCCCCN1C(=O)C2C3C=CC(C3)C2C1=O)Nc1nccs1 (stereo unspecified)	-9.3	-5.9	5.2	62.2*	-0.526	-3.7
Cc1csc2nc(=O)c3ccccc3n12	10.7	5.2	12.6	-12.7	0.472	-0.1
Cc1nnc(NC(=O)CSc2nc3c(c(=O)n2C)SC(C)C3)s1 (stereo unspecified)	13.2	-8.2	4.2	-6.4	0.441	-0.4
Cc1ccc(Cn2c(SCC(=O)Nc3cc(C)on3)nc3ccccc3c2=O)cc1	0.2	0.1	5.4	-13.8	-0.282	-12.8
CN(c1ccc(C(=O)N2CCN(Cc3ccc4c(c3)OCO4)CC2)cc1)S(=O)(=O)c1ccccc1	-26.7	3.2	7.7	-0.2	3.49*	-1.8
COc1cccc(C2/C(=C(\O)c3ccc(OC)c(OC)c3)C(=O)C(=O)N2c2cc(C)on2)c1 (stereo unspecified)	-14.4	-1.2	2.1	-2.7	-0.0331	-5.3
CC(NC(=O)CN1CCC(C(N)=O)CC1)c1ccccc1 (stereo unspecified)	5.4	0.4	4.8	-7.0	-8.07*	-2.8
CC(=O)Oc1cccc(N2C(=O)C3C(C2=O)C2C=CC3C23CC3)c1 (stereo unspecified)	4.0	7.2	0.0	-11.3	-1.85	-2.1
CCCC1(CCC)NC(=O)N(CC(=O)N2CCN(C(=O)c3ccco3)CC2)C1=O	17.0	4.9	5.7	-2.2	0.568	-3.2
SMILES	Plk1 PBD FP	EphB4 antag	Rev-RRE block	PLK1 kinase inh	DAT uptake mod	FAK inh
Cc1nc(-c2cccc(NC(=O)c3cccs3)c2)cs1	-8.4	8.2	-1.8	-9.4	3.22*	2.0
COc1cc(-c2ccc3oc(-c4ccsc4)c(C#CC4(O)CCCCC4)c3c2)cc(OC)c1OC	/	/	/	/	-0.325	/
CCOC(=O)Cc1csc(NC(=O)c2ccc(Br)o2)n1	23.2	3.2	0.0	3.3	0.0185	0.6
COc1cc(NC(=O)CC2NCCNC2=O)cc(OC)c1 (stereo unspecified)	37.5	4.4	4.8	-9.7	-0.747	-2.3
Cc1cccc(NC(=O)c2ccc(C3SCC(=O)N3CCc3ccccc3)cc2)c1C (stereo unspecified)	-25.6	-1.0	-2.4	-4.9	2.66*	-0.6
CC(=O)/C(C#N)=C1\NC(=O)C(Cc2ccc(C)c(C)c2)S1 (stereo unspecified)	-7.4	-0.2	10.6	-17.8	/	2.8
COc1cc(O)c(C(CCN2CCCC(C)C2)c2ccc(N(C)C)cc2)c(OC)c1 (stereo unspecified)	/	/	/	/	2.21*	/
CC1=C(C#N)C(c2ccoc2)C(C(=O)OCc2ccccc2)=C(N)S1 (stereo unspecified)	20.3	8.8	18.0	-4.7	0.209	-0.6
N#CC(c1nc2ccccc2nc1N1CCCC1)S(=O)(=O)c1cccs1 (stereo unspecified)	-11.1	-3.0	42.4*	-9.1	1	6.0
COc1ccc(C(=O)NC(=S)N2CCC(C)CC2)cc1	-5.2	-12.1	2.8	7.1	-7.89*	-0.7
O=C(CSCCO)Nc1ccc(C2CCCCC2)cc1	/	/	/	/	3.07*	/
O=C(CCS(=O)(=O)c1cccc2nsnc12)NC1CCCCCC1	6.9	3.9	1.3	-9.7	0.575	5.3
COC(=O)c1ccc(NC(=O)CSCc2ccccc2C)cc1	-4.2	3.7	10.5	-3.3	-0.28	0.1
COc1cc2[nH]c(=O)n(CCCCCC(=O)N3CCN(c4ccccc4)CC3)c(=O)c2cc1OC	-8.3	-2.3	2.1	-3.9	3.52*	3.4
O=[N+]([O-])c1ccc(N2N=C(c3ccco3)CC2c2ccccc2)cc1 (stereo unspecified)	-18.6	-3.1	75.7*[fluorescence artefact?]	-11.1	-0.316	0.0
CC(=O)c1ccc(N2C(=O)C3C(C2=O)C(C(=O)c2ccc(Cl)cc2)N2CCCC32)cc1 (stereo unspecified)	-11.5	-11.4	62.3*	-9.0	0.935	1.4
CN(Cc1ccccc1)C(=O)c1cccc(N2C(=O)NC3CC2(C)Oc2ccccc23)c1 (stereo unspecified)	16.2	-3.0	0.8	-2.3	-0.574	-0.2
COc1cc2c(cc1NC(=O)COc1ccc3ccccc3c1)oc1ccccc12	12.1	1.3	5.3	-42.2	-7.78*	0.3
Cc1cc(C)n2nc(SCC(=O)N(C(C)C)C(C)C)nc2n1	/	/	/	/	-8.91*	/
CCCCC(=O)Nc1ccc(Br)cn1	2.5	9.7	6.4	-3.3	0.332	5.5
CCN1CCN(c2ccc(NC(=O)CCc3c(C)nc4c(-c5ccccc5)c(C)nn4c3C)cc2)CC1	8.7	-2.1	4.5	-0.7	2.52*	-0.1
Cc1c(N2C(=O)/C(=C/c3ccccc3)SC2=S)c(=O)n(-c2ccccc2)n1C	-26.1	-0.2	8.8	-4.9	2.61*	3.4
CNC(=S)NNC(=O)c1cccc(C(F)(F)F)c1	6.5	3.4	15.2	-1.1	-0.321	-4.5
